Laboratory results taken from ChEMBL document CHEMBL2169822, “Discovery and optimization of 1,3,4-trisubstituted-pyrazolone derivatives as novel, potent, and nonsteroidal farnesoid X receptor (FXR) selective antagonists” (J Med Chem, 2012).
Activity calls are given as the source filed them. No cut-off for these calls is given here.

Experiments:
Mus musculus [1] = experiment: Reduction of hepatic triglyceride level in cholesterol-fed C57BL/6 mouse at 50 mg/kg, po after 10 days; format: functional; parameters: scale not given: the % may be the effect or the level left
In short: (§1)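 Male C57BL/6 mice, 8–12 weeks old, were randomized into five groups of nine. Control mice had ground chow; the other groups had chow with 2% cholesterol. Compound (50 or 100 mg/kg) or reference (100 mg/kg) was suspended in 0.5% CMC-Na and given by oral gavage; control and vehicle mice got 0.5% CMC-Na. Serum and hepatic triglyceride and total cholesterol were measured.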

[2] = target: T1, Bile acid receptor (Homo sapiens) (UniProt Q96RI1); experiment: Antagonist activity at human FXR in human HepG2 cells assessed as inhibition of CDCA induced BSEP gene expression at 5 to 40 uM after 24 hrs by RT-PCR analysis; format: functional, cell-based
T1 sequence (whole entry): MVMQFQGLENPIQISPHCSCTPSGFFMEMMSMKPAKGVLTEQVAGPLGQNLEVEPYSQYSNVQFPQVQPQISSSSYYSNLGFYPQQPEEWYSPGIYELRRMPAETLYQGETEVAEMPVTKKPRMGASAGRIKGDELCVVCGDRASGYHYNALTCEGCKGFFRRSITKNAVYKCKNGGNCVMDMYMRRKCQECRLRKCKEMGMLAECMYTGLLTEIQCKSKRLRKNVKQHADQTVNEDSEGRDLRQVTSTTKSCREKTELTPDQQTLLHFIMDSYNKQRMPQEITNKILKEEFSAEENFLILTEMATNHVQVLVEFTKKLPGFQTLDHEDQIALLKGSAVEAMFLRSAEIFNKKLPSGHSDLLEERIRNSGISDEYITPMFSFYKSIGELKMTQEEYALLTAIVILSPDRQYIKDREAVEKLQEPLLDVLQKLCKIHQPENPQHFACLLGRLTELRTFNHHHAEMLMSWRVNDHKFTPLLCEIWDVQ
In short: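 HepG2 cells in 6-well plates were treated with varied concentrations of compound, with or without 100 μM CDCA, for 24 h. Total RNA was taken with TRIzol and cDNA made by reverse transcription. Cyp7A1, SHP, BSEP and SREBP1c mRNA were measured by quantitative RT-PCR and normalized to β-actin. Three independent experiments.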

[3] = target: T2, Retinoic acid receptor RXR-alpha (Homo sapiens) (UniProt P19793); experiment: Agonist activity at recombinant RXRalphaLBD expressed in HEK293T cells co-expressing GAL4 DBD at 20 uM by transactivation assay; format: functional, cell-based; details: HEK-293T
T2 sequence (whole entry): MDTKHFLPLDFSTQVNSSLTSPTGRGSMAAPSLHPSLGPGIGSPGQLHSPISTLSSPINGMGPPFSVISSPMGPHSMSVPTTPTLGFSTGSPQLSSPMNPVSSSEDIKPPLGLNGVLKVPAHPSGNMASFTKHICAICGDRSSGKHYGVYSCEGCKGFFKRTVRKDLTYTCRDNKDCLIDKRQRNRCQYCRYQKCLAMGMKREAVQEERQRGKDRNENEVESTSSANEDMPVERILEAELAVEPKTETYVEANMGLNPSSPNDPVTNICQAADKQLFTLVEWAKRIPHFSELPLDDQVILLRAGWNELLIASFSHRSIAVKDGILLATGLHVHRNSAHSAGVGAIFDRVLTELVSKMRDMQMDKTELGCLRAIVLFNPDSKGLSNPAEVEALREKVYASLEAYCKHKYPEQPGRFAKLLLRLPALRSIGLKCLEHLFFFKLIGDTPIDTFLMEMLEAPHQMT
In short: (§2)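 One-hybrid assay in HEK293T cells cotransfected with a Gal4 DBD–NR-LBD fusion (RXRα, LXRα, GR, PR, PPARδ or PPARγ) plus UAS-TK-Luc reporter. Compound was 20 μM, given alone or with agonist: 9cRA 0.1 μM (RXRα), TO901317 0.5 μM (LXRα), dexamethasone 50 nM (GR), progesterone 100 nM (PR), GW1516 10 μM (PPARδ), rosiglitazone 10 μM (PPARγ). Luciferase read-out; three independent experiments.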

Homo sapiens = species: Homo sapiens; experiment: Ratio of Z-guggulsterone IC50 to compound IC50 for GST-tagged human recombinant FXRalphaLBD
HEK-293T [4] = experiment: Antagonist activity at FXRalpha/RXRalpha expressed in HEK293T cells co-expressing GAL4 DBD assessed as inhibition of CDCA-induced transactivation at 40 uM after 18 hrs by luciferase reporter gene assay; format: functional, cell-based; details: Homo sapiens
In short: (§3)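 FXR transactivation in HEK293T cells transiently transfected with pcDNA3.1-FXRα, pcDNA3.1-RXRα, pGL3-FXRE-Luc and pRL-SV40 Renilla vector. Medium was replaced 6 h after transfection with medium holding compound at varied concentrations, with or without 20 μM CDCA, for 18 h. Read-out was dual-luciferase. Three independent experiments.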

[5] = target: T2, Retinoic acid receptor RXR-alpha (Homo sapiens); experiment: Antagonist activity at recombinant RXRalpha LBD expressed in HEK293T cells co-expressing GAL4 DBD assessed as inhibition of 9cRA-induced transactivation at 20 uM by luciferase reporter gene assay; format: functional, cell-based; details: HEK-293T; in short: as §2
HEK-293T [6] = experiment: Antagonist activity at FXRalphaLBD expressed in HEK293T cells co-expressing GAL4 DBD assessed as inhibition of CDCA-induced transactivation at 60 uM after 18 hrs by luciferase reporter gene assay; format: functional, cell-based; details: Homo sapiens
In short: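 Mammalian one-hybrid assay in HEK293T cells cotransfected with pCMX-Gal4DBD-FXRαLBD, UAS-TK-Luc reporter and pRL-SV40 Renilla vector. Cells were exposed to vehicle or compound for 18 h, with or without 20 μM CDCA. Read-out was dual-luciferase. Three independent experiments.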

[7] = Antagonist activity at GST-tagged human recombinant FXRalphaLBD expressed in Escherichia coli BL21 cells assessed as inhibition of CDCA-induced SRC-1 co-activator association at 40 uM by HTRF assay; format: functional
In short: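 HTRF coactivator recruitment: 10 nM GST-human FXRαLBD (residues 238–473, E. coli BL21(DE3)), 0.83 nM anti-GST-Eu cryptate, 100 nM biotin-SRC1 peptide, 41.75 nM SA/XL665. Buffer was 50 mM Hepes pH 7.0, 125 mM KF, 0.125% CHAPS, 0.05% dry milk. Compound alone or with CDCA, 30 min at room temperature. Signal was 1000×(668/620 nm). Primary screen at 40 μM; IC50 as mean ± SE, three experiments.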

Mus musculus [8] = experiment: Reduction of hepatic triglyceride level in cholesterol-fed C57BL/6 mouse administered orally after 10 days; format: functional, organism-based; in short: as §1
Mus musculus [9] = experiment: Reduction of serum triglyceride level in cholesterol-fed C57BL/6 mouse at 100 mg/kg, po after 10 days; format: functional; parameters: scale not given: the % may be the effect or the level left; in short: as §1
HEK-293T [10] = experiment: Agonist activity at FXRalpha/RXRalpha expressed in HEK293T cells co-expressing GAL4 DBD after 18 hrs by luciferase based transactivation assay; format: functional, cell-based; details: Homo sapiens; in short: as §3
[11] = Binding affinity to FXRalphaLBD assessed as increase in thermal stability
In short: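 DSC with 2 mg/mL FXRαLBD in 20 mM Tris-HCl, 50 mM NaCl, pH 8.0, with DMSO or compound at a compound:protein ratio of 5:1, against the dialysis buffer as reference. Scan was 10–110 °C at 90 °C/h, giving Tm.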

- Activity [3]: inactive
- Ratio IC50 (Homo sapiens): 10
- inhibition [5]: inactive
- Tm [11]: 58.7 °C
SMILES: COc1cc(/C=C2\C(=O)N(c3cccc([N+](=O)[O-])c3)N=C2c2ccccc2)ccc1O
- Activity (Mus musculus [1]): 43.5%
- inhibition [2]: Active
- inhibition (HEK-293T [4]): Active
- inhibition (HEK-293T [6]): Active
- inhibition at 40 µM [7]: 70.4%
- Activity (Mus musculus [8]): Dose-dependent effect
- Activity (Mus musculus [9]): 60.3%
- Activity (HEK-293T [10]): inactive
